From ChEMBL document CHEMBL1147890, “Synthesis of the new pseudo-symmetrical tamoxifen derivatives and their anti-tumor activity” (Bioorg Med Chem Lett, 2007)
Active and inactive are the calls of the source. No cut-off for these calls is given here.

Tests used:
[1] = system: HL-60; experiment: Antitumor activity against HL60 cells at 5 uM after 6 hrs by MTT assay; format: functional, Homo sapiens
Outline: (§1)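 HL-60 human acute promyelocytic leukemia cells exposed for 0–6 h at final 2.5, 5, 7.5 and 10 µM. Viability read by MTT (mitochondrial succinic dehydrogenase reduces dye to formazan). Growth rate expressed against formazan absorbance at 0 h set to 1.0. SD, n = 5. IC50 taken as median growth-inhibitory concentration at 3 h or 6 h.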

[2] = system: HL-60; experiment: Antitumor activity against HL60 cells at 10 uM after 6 hrs by MTT assay; format: functional, Homo sapiens; outline: as §1
[3] = system: HL-60; experiment: Antitumor activity against HL60 cells at 5 ug/ml after 4 hrs by MTT assay; format: functional, Homo sapiens
Outline: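 HL-60 cells given 5 µg/mL. Viability measured by MTT formazan absorbance after 4 h and expressed relative to the 0 h reading.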

[4] = system: HL-60; experiment: Antitumor activity against HL60 cells after 3 hrs by MTT assay; format: functional, cell-based; settings: Homo sapiens, HL-60, 3 h; outline: as §1
[5] = system: HL-60; experiment: Antitumor activity against HL60 cells after 6 hrs by MTT assay; format: functional, cell-based; settings: Homo sapiens, HL-60, 6 h; outline: as §1
[6] = system: HL-60; experiment: Antitumor activity against HL60 cells at 7.5 uM after 6 hrs by MTT assay; format: functional, Homo sapiens; outline: as §1
[7] = system: HL-60; experiment: Induction of apoptosis in HL60 cells assessed as DNA fragmentation at 9 uM by agarose gel electrophoresis; format: functional, cell-based; settings: Homo sapiens
Outline: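 Apoptosis versus necrosis judged by oligonucleosomal DNA cleavage on agarose gel electrophoresis. HL-60 cells treated 6 h at 9 µM final. Controls were medium only, tamoxifen, ethanol and actinomycin D.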

| SMILES | Activity [1] [%] | Activity [2] [%] | Activity [3] [%] | IC50 [4] [µM] | IC50 [5] [µM] | Activity [6] [%] | Activity [7] |
| --- | --- | --- | --- | --- | --- | --- | --- |
| CCC(=C(c1ccc(OCCN2CCCC2)cc1)c1ccc(OCCN2CCCC2)cc1)c1ccccc1 | >90 | >90 | >90 | 4 | 3 | >90 | Active |
| CCC(=C(c1ccc(OCCN2CCCCC2)cc1)c1ccc(OCCN2CCCCC2)cc1)c1ccccc1 |  | >80 |  |  | 5 | >80 | Active |
